# Assay outcomes (PubChem)
# PAFAH1B2 FP inh – PAFAH1B2 enzyme inhibitors, primary screen, biochemical, fluorescence polarization, human; hit rate 1.2% among 340,000; AID 492953, 2010; inhibition, % at 3.39 µM; recombinant PAFAH1B2, FP-rhodamine activity probe; Platelet-activating factor acetylhydrolase IB subunit alpha2 (Homo sapiens), P68402;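 active = inhibition above the mean of all tested compounds plus 3 SD, cut at about 24% in these data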;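 also: 0% = enzyme with DMSO and 100% = wells lacking PAFAH1B2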
# Target sequence (P68402 whole entry, looked up): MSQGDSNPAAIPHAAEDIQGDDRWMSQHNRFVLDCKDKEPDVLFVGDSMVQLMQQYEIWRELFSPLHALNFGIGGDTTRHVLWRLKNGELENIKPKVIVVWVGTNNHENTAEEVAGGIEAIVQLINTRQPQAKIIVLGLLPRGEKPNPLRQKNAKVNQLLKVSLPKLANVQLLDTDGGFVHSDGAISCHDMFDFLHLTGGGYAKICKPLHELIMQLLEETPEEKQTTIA
# PAFAH1B3 FP inh – PAFAH1B3 enzyme inhibitors, primary screen, biochemical, fluorescence polarization, human; Platelet-activating factor acetylhydrolase IB subunit alpha1 (Homo sapiens), Q15102; recombinant PAFAH1B3, FP-rhodamine probe; inhibition, % at 3.39 µM; hit rate 0.28% among 340,000;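 active = inhibition above the screen-wide average of all tested compounds plus 3 SD, cut at about 25% in these data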;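 also: 0% = enzyme with DMSO only and 100% = wells lacking PAFAH1B3 protein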
# Target sequence (Q15102 whole entry, looked up): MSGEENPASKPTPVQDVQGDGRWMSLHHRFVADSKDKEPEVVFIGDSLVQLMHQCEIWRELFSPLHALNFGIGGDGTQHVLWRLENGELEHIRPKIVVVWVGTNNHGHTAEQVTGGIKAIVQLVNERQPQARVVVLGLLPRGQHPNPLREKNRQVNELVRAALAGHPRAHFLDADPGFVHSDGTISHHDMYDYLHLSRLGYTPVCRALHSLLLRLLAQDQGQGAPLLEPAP
# PREPL inh – PREPL enzyme inhibitors, primary screen, biochemical, fluorescence polarization. Prolyl endopeptidase-like (Homo sapiens), Q4J6C6. recombinant PREPL, fluorescence polarization activity-based probe. inhibition, % at 5.96 µM. hit rate 0.68% among 320,000;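 also: 0% = enzyme with DMSO and 100% = wells lacking enzyme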
# Apaf-1 inh – inhibitors of human Apaf-1 apoptosome, primary screen, biochemical, DEVD-Rh110 fluorescence, uHTS; Apoptotic protease-activating factor 1 (Homo sapiens), O14727; reconstituted apoptosome caspase-3 activity; inhibition, % at 20 µM; hit rate 0.71% among 330,000; active = inhibition of at least 40% at 20 µM;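 also: plate controls were DMSO wells for no effect and DEVD-CHO caspase inhibitor wells for full effect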
#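 Material: reconstituted apoptosome with Apaf-1, cytochrome c, caspase-9, procaspase-3, dATP / Buffer or medium: pH 7.5 Hepes buffer with CHAPS, BSA, DTT / Also added: cytochrome c with DEVD-Rh110 / Schedule: compound with Apaf-1, dATP, procaspase-3 30 min, then 50 min reaction, room temperature / Technique: rhodamine 110 fluorescence at Ex 480/Em 540 nm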
# pPAFAH FP inh – pPAFAH enzyme inhibitors, primary screen, biochemical, fluorescence polarization, human. recombinant pPAFAH, FP-rhodamine probe fluorescence polarization. Platelet-activating factor acetylhydrolase (Homo sapiens), Q13093. AID 463082, 2010. hit rate 1.5% among 330,000. inhibition, % at 3.39 µM;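 active = inhibition above the mean inhibition across the screen plus 3 SD, cut at about 25% in these data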;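 also: inhibitors block binding of the rhodamine activity-based probe so polarization drops; 0% = enzyme with DMSO and 100% = wells lacking pPAFAH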
# PAFAH2 FP inh – PAFAH2 enzyme inhibitors, primary screen, biochemical, fluorescence polarization, human | Platelet-activating factor acetylhydrolase 2, cytoplasmic (Homo sapiens), Q99487 | recombinant PAFAH2, FP-rhodamine activity probe | inhibition, % at 3.39 µM | hit rate 0.99% among 340,000 | AID 492956, 2010;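 active = inhibition above the mean over all tested compounds plus 3 SD, cut at about 30% in these data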;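 also: inhibitors block probe labeling of enzyme so polarization drops; 0% = enzyme with DMSO and 100% = wells lacking PAFAH2 protein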
# PREPL confirm – human PREPL enzyme inhibitors, confirmation, biochemical, fluorescence polarization; recombinant PREPL, fluorescence polarization activity probe; shares compounds with PREPL inh; hit rate 67% among 2,000; inhibition, % at 5.96 µM;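 also: 0% = protein with DMSO and 100% = wells lacking protein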
# Starred values were filed as active, the others as inactive; nt = not tested or not shown. An excerpt weighted towards active compounds, which were near 3.5% of everything screened. Rule as the data show it, unless noted: active = inhibition above about 43%; inactive = the rest.
SMILES,PAFAH1B2 FP inh,PAFAH1B3 FP inh,PREPL inh,Apaf-1 inh,pPAFAH FP inh,PAFAH2 FP inh,PREPL confirm
CCCCCN1N=C(C)CC1=O,6,1,14,7,-3,-2,nt
O=C(COc1cccc(Br)c1)Nc1ccc(N2CCOCC2)cc1N1CCOCC1,2,7,46*,16,9,13,37
CCN(CC)CCN1c2ccccc2Sc2ccc3ccccc3c21,3,10,46*,19,13,9,37
O=C(CCc1ccco1)CCc1ccco1,0,-5,nt,nt,nt,5,nt
CC(NC(=O)c1cccs1)c1nnc(SCc2ccc(Cl)cc2Cl)n1C (centres undefined),-1,8,43*,21,-1,-2,39
Cn1c(=O)c(NCCO)c2c3c(cccc31)C(=O)c1ccccc1-2,41*,41*,90*,-25,95*,58*,103*
O=C(c1cc(S(=O)(=O)N2CCCC2)c(Cl)cc1Cl)N1CCCC1,0,3,-4,5,4,0,nt
COc1ccccc1Cn1c(/C=C/c2ccccc2)nc2ccccc21,2,-1,10,3,14,-7,nt
COc1ccc(CNC(=O)c2sc(=S)n(-c3ccccc3)c2N)cc1,3,5,17,3,1,-12,nt
Cc1cc2c(cc1S(=O)(=O)NCC(C)c1ccccc1)n(C)c(=O)c(=O)n2C (centres undefined),26*,6,4,0,1,-6,nt
COc1cccc(C2=CC(c3ccc(N(C)C)cc3)n3nnnc3N2)c1 (centres undefined),1,1,70*,-5,8,6,54*
CC1CCCCN1Cc1c(O)ccc2c(=O)c(-c3nc4ccccc4s3)c(N)oc12 (centres undefined),12,-2,51*,14,17,18,51*
Cc1cc(C)nc(/N=C(\N)Nc2ccc(F)c([N+](=O)[O-])c2)n1,3,-2,9,-1,7,-4,nt
Cc1ccccc1-c1cccc(CN2CCN(C)C(CCO)C2)c1 (centres undefined),4,4,0,-2,2,-5,nt
O=C(CSc1nnc2ccc(-c3cccnc3)nn12)Nc1cccc(F)c1,9,5,nt,12,nt,3,nt
Cc1cc(-c2csc(N)n2)c(C)n1C,7,6,52*,24,16,6,14
CSc1nnc(-c2cccs2)n1-c1ccccc1,6,2,5,-22,-3,1,nt
O=C(CSc1cccc(C(F)(F)F)c1)Nc1ccc(N2CCOCC2)cc1,7,3,47*,6,8,3,55*
CC(=O)NCCC(=O)N(Cc1ccccc1)c1nc2c(C)cccc2s1,2,5,-4,25,-3,-5,nt
COc1ccc(Cl)c(N2CCN(CCCNC(=O)Nc3ccc(C)cc3)CC2)c1,4,9,47*,10,6,-3,40
CCOc1ccc(CCN2C(=S)N([C@@H](CC(C)C)CN3CCCC3CN3C(=S)NC[C@@H]3Cc3ccc(O)cc3)C[C@@H]2CC(C)C)cc1 (some centres undefined),-4,1,nt,nt,nt,-11,nt
O=C(O)c1cccc(-c2nnn(Cc3ccccc3)n2)c1,4,6,0,-6,2,-7,nt
Cc1ccc(SCC(=O)Nc2ccc(N3CCOCC3)cc2)cc1C,-1,-4,44*,1,8,2,34
O=C(NCCc1c[nH]c2ccccc12)C(=O)NCC(c1cccnc1)N1CCN(c2ccccc2)CC1 (centres undefined),3,4,52*,23,1,-2,46*
C/C(=N\OCC(=O)OCC(=O)N(C)c1ccccc1)c1ccc2c(c1)OCO2,4,10,14,10,4,8,nt
SMILES,PAFAH1B2 FP inh,PAFAH1B3 FP inh,PREPL inh,Apaf-1 inh,pPAFAH FP inh,PAFAH2 FP inh,PREPL confirm
O=C(NCc1ccc(F)cc1)C(=O)Nc1nc(C23CC4CC(CC(C4)C2)C3)cs1,16,-4,1,-6,-3,0,nt
O=C(N/N=C/c1cn(CCOc2ccccc2)c2ccccc12)c1ccncc1,2,1,54*,10,14,2,43
COc1cc(/C=N/NC(=O)c2cc(C3CC3)[nH]n2)ccc1O,4,0,11,6,5,4,nt
COc1ccc(NC(=O)CN2C(=O)c3ccccc3S2(=O)=O)cc1S(=O)(=O)N1CCOCC1,2,10,nt,-2,nt,9,nt
N#CC1=C2SCN(c3ccccc3)CN2C(=O)CC1c1cccs1 (centres undefined),5,5,-5,27,24,2,nt
CS(=O)(=O)Nc1cccc(C2=NN(C(=O)CCCC(=O)O)C(c3cccs3)C2)c1 (centres undefined),15,24,-2,-1,1,24,nt
CCOC(=O)c1[nH]c2ccccc2c1N=CN(C)C,8,8,8,4,-3,3,nt
Cn1c(=O)c(NCCc2ccccc2)c2c3c(cccc31)C(=O)c1ccccc1-2,147*,165*,163*,5,142*,168*,166*
CC(CO)Nc1nc(SCc2ccccc2)nc2sc3c(c12)CCC3 (centres undefined),7,6,44*,16,14,5,41
COc1ccc(-c2cc(-c3ccc(OC)c(OC)c3)n[nH]2)c(O)c1,5,3,46*,14,25*,4,29
CC(Oc1nc2c(c(=O)n(C)c(=O)n2C)n1C)C1CCCCC1 (centres undefined),5,11,nt,nt,nt,10,nt
CCOc1cc(CNc2ccc(N3CCN(C(C)=O)CC3)cc2)cc(Br)c1OC,7,-3,12,12,15,0,nt
CCCCN(C(=O)c1cc(Cl)nc2ccccc12)c1c(N)n(Cc2ccccc2)c(=O)[nH]c1=O,-3,2,-4,0,3,1,nt
CC[n+]1ccc(C)c2cc(P(=O)(c3ccccc3)c3ccccc3)ccc21,6,3,57*,28,7,11,41
CN(C)c1ccc(CN(C(=O)/C=C/c2ccccc2Cl)C2CCS(=O)(=O)C2)cc1 (centres undefined),nt,nt,50*,19,2,nt,49*
C#CCOCCOCCOCCNc1nc(N2CCN(C(=O)[C@H](Cc3ccc(O)cc3)n3cc([C@@H](N)C(C)CC)nn3)CC2)nc(N2CCN(C(=O)[C@H](Cc3cc4ccccc4[nH]3)n3cc([C@@H](N)Cc4ccc(O)cc4)nn3)CC2)n1 (some centres undefined),nt,nt,53*,56*,0,nt,48*
CCOC(=O)c1c(C)[nH]c(C(=O)OCC(=O)NC(C)(C)C)c1C,2,-1,-3,2,3,19,nt
